Measured values from ChEMBL document CHEMBL3792331, “Identification and synthesis of potent and selective pyridyl-isoxazole based agonists of sphingosine-1-phosphate 1 (S1P1)” (Bioorg Med Chem Lett, 2016).

Legend:
Liver microsome [1] = test: Stability in human liver microsomes assessed as compound remaining; format: ADME
Liver microsome [2] = test: Stability in rat liver microsomes assessed as compound remaining; format: ADME
[3] = Stability in mouse liver microsomes assessed as compound remaining; format: ADME
[4] = Half life in mouse at 2 mg/kg, iv; format: ADME, organism-based; conditions: in vivo
[5] = Clearance in mouse at 2 mg/kg, iv; format: ADME, organism-based; conditions: in vivo
Mus musculus [6] = test: Clearance in mouse at 2 mg/kg, iv relative to hepatic blood flow; format: ADME, organism-based, Liver; conditions: in vivo
[7] = Volume of distribution at steady state in mouse at 2 mg/kg, iv; format: ADME, organism-based; conditions: in vivo, read-out: Vdss
Method in brief: (§1)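 Multi-species pharmacokinetic study with separate iv and oral dosing arms. Steady-state volume of distribution was taken from the iv arm: 2 mg/kg in mouse and rat, 1 mg/kg in cynomolgus monkey and dog. Oral doses in the same study were 5 mg/kg in mouse and rat and 1 mg/kg in monkey and dog.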

[8] = Oral bioavailability in mouse at 5 mg/kg; format: ADME, organism-based; conditions: in vivo
Mus musculus [9] = test: Ratio of Cmax to Cmin in mouse at 5 mg/kg, po; format: ADME, organism-based; conditions: in vivo
[10] = Half life in rat at 2 mg/kg, iv; format: ADME, organism-based; conditions: in vivo
[11] = Clearance in rat at 2 mg/kg, iv; format: ADME, organism-based; conditions: in vivo
Rattus norvegicus [12] = test: Clearance in rat at 2 mg/kg, iv relative to hepatic blood flow; format: ADME, organism-based, Liver; conditions: in vivo
[13] = Volume of distribution at steady state in rat at 2 mg/kg, iv; format: ADME, organism-based; conditions: in vivo, read-out: Vdss; method in brief: as §1
[14] = Oral bioavailability in rat at 5 mg/kg; format: ADME, organism-based; conditions: in vivo
Rattus norvegicus [15] = test: Ratio of Cmax to Cmin in rat at 5 mg/kg, po; format: ADME, organism-based; conditions: in vivo
[16] = Half life in cynomolgus monkey at 1 mg/kg, iv; format: ADME, organism-based, Macaca fascicularis; conditions: in vivo
[17] = Clearance in cynomolgus monkey at 1 mg/kg, iv; format: ADME, organism-based, Macaca fascicularis; conditions: in vivo
Cynomolgus monkey [18] = test: Clearance in cynomolgus monkey at 1 mg/kg, iv relative to hepatic blood flow; format: ADME, organism-based, Macaca fascicularis, Liver; conditions: in vivo
[19] = Volume of distribution at steady state in cynomolgus monkey at 1 mg/kg, iv; format: ADME, organism-based, Macaca fascicularis; conditions: in vivo, read-out: Vdss; method in brief: as §1
[20] = Oral bioavailability in cynomolgus monkey at 1 mg/kg; format: ADME, organism-based, Macaca fascicularis; conditions: in vivo
Cynomolgus monkey [21] = test: Ratio of Cmax to Cmin in cynomolgus monkey at 1 mg/kg, po; format: ADME, organism-based, Macaca fascicularis; conditions: in vivo
[22] = Half life in dog at 1 mg/kg, iv; format: ADME, organism-based, Canis lupus familiaris; conditions: in vivo
[23] = Clearance in dog at 1 mg/kg, iv; format: ADME, organism-based, Canis lupus familiaris; conditions: in vivo
Canis familiaris [24] = test: Clearance in dog at 1 mg/kg, iv relative to hepatic blood flow; format: ADME, organism-based, Canis lupus familiaris, Liver; conditions: in vivo
[25] = Volume of distribution at steady state in dog at 1 mg/kg, iv; format: ADME, organism-based, Canis lupus familiaris; conditions: in vivo, read-out: Vdss; method in brief: as §1
[26] = Oral bioavailability in dog at 1 mg/kg; format: ADME, organism-based, Canis lupus familiaris; conditions: in vivo
Canis familiaris [27] = test: Ratio of Cmax to Cmin in dog at 1 mg/kg, po; format: ADME, organism-based, Canis lupus familiaris; conditions: in vivo
Rattus norvegicus [28] = test: Anti-inflammatory activity in Lewis rat complete Freund's adjuvant-induced arthritis model of human rheumatoid arthritis assessed as reduction in hind paw swelling at 0.5 and 3 mg/kg, po QD for 21 days starting at day 0 by plethysmometry; format: functional, organism-based
Method in brief: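 Male Lewis rats given complete Freund's adjuvant with heat-killed Mycobacterium butyricum subcutaneously at the tail base. Dosed orally once daily for 21 days from day 0. Hind paw volume measured by water displacement plethysmometry at baseline and over three weeks; increase above baseline calculated. Compared with vehicle, p<0.05.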

SMILES: O=C(O)C1CN(Cc2ccc(-c3noc(-c4onc(-c5ccccn5)c4C(F)(F)F)n3)cc2)C1
- Stability (Liver microsome [1]): 88%
- Stability (Liver microsome [2]): 100%
- Stability [3]: 100%
- half-life [4]: 4.5 h
- clearance [5]: 0.3 mL/min/kg
- CL (Mus musculus [6]): < 1%
- Vd [7]: 0.1 L/kg
- bioavailability [8]: 70%
- Ratio (Mus musculus [9]): 2.8
- half-life [10]: 4.8 h
- clearance [11]: 1 mL/min/kg
- CL (Rattus norvegicus [12]): 1.4%
- Vd [13]: 0.4 L/kg
- bioavailability [14]: 100%
- Ratio (Rattus norvegicus [15]): 26
- half-life [16]: 1.1 h
- clearance [17]: 14 mL/min/kg
- CL (Cynomolgus monkey [18]): 32%
- Vd [19]: 0.5 L/kg
- bioavailability [20]: 12%
- Ratio (Cynomolgus monkey [21]): > 400
- half-life [22]: 6.1 h
- clearance [23]: 2.6 mL/min/kg
- CL (Canis familiaris [24]): 8.4%
- Vd [25]: 0.7 L/kg
- bioavailability [26]: 87%
- Ratio (Canis familiaris [27]): 7.4
- Activity (Rattus norvegicus [28]): Dose-dependent effect
